The results in this text go back to PubChem BioAssay.

Experiment [1] is described as follows: Her2 expression decrease, cell viability multiplex – SKBR3 breast tumor cells, AlphaScreen, ATP viability, primary screen (AID 461;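 active means Her2 level under about 52% in both replicate screens, with viability over 70% of control, limit read from the data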;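 on Her2 level: lower value means less Her2 protein in the cells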;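 on viability: percent of carrier control wells set as 100% viability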). Particulars: SKBR3 Her2 protein level, 18-24 h, measured here: SKBR3 viability, ATP luminescence, at 10 µM. Background: Bead proximity is the source of the signal in Alpha formats.
For experiment [2], the target named is Receptor tyrosine-protein kinase erbB-2 (Homo sapiens) (UniProt P04626). The experiment is described as above. As to conditions: 18-24 h, at 10 µM, stronger effect = lower value.
Experiment [3] in a line: reduced viability of SK-BR-3 breast cancer cells – cell-based, 24 h, human, pilot screen (AID 572;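 active means viability at or below 10% of carrier control in both of two separate runs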;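 further: compound exposure lasted between 18 and 24 h rather than exactly 24 h; 100% = carrier-treated control wells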). As to conditions: SK-BR-3 viability, CellTiter-Glo luminescence, at 10 µM, stronger effect = lower value. For orientation: ATP-based viability assays read luminescence as a measure of living cells.
The nature of experiment [4]: HUVEC growth inhibition – cell-based, human, primary screen (AID 575;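 active means viability at or below 30% in both replicate assays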;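 further: 100% = median of untreated cell wells with 0.1% DMSO on each plate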). Particulars: HUVEC proliferation, CellTiter-Glo luminescence, 72 h; at 10 µM; stronger effect = lower value. The method in brief:
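Test system – primary HUVEC, no more than 12 passages · Dosing – one dose, 10 µM final, 0.1% DMSO · Times – 72 h treatment at 37 °C · Measured by – ATP-based CellTiter-Glo luminescent read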

Experiment [5] can be described thus: H69AR cell proliferation blockers – human, duplicate replicates, primary screen (AID 580;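 active means viability at or under a set limit in both replicates, limit being median viability minus 3 SD, cut at about 48% in these data, passing the limit was not always enough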;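 further: 100% = mean luminescence of untreated wells and 0% = no signal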). As to conditions: H69AR lung tumor cells viability, ATP luminescence, 72 h; at 10 µM; stronger effect = lower value.
The nature of experiment [6]: MRP1 drug-resistance reversers in H69AR cells – cell-based, doxorubicin co-treatment, pilot screen (AID 601;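 active means viability loss from added drug above about 55%, and viability with drug at most 40%, in both replicates, limit read from the data, passing the limit was not always enough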). As to conditions: CellTiter-Glo, 72 h, at 10 µM; for differential viability (reversal): stronger effect = higher value.
The nature of experiment [7]: yeast transport mutant growth inhibition pilot in 384-well plates, post-Golgi transport modulator project (AID 636; in the data active means inhibition above about 31%). As to conditions: absorbance 615 nm, about 18 h, stronger effect = higher value.
Experiment [8] can be described thus: growth suppression of yeast trafficking mutant, preliminary HTS, modulators of trafficking downstream of Golgi apparatus project, 1536-format plate, OD 615 nm (AID 637). Particulars: yeast transport mutant growth, absorbance 615 nm, 18 h; stronger effect = higher value.
The mark [9] stands for this setting: H69AR cells + 2 uM doxorubicin, measured here: viability with 2 uM doxorubicin, stronger effect = lower value.
Setting [10] is: H69AR cells, compound alone cytotoxicity.

Active and inactive are the calls of the source. Unless noted, no stated cut-off is given here; in the data, active means inhibition above about 30%; inactive means the rest.

Chain of Receptor tyrosine-protein kinase erbB-2 (Homo sapiens) (P04626 whole entry, looked up): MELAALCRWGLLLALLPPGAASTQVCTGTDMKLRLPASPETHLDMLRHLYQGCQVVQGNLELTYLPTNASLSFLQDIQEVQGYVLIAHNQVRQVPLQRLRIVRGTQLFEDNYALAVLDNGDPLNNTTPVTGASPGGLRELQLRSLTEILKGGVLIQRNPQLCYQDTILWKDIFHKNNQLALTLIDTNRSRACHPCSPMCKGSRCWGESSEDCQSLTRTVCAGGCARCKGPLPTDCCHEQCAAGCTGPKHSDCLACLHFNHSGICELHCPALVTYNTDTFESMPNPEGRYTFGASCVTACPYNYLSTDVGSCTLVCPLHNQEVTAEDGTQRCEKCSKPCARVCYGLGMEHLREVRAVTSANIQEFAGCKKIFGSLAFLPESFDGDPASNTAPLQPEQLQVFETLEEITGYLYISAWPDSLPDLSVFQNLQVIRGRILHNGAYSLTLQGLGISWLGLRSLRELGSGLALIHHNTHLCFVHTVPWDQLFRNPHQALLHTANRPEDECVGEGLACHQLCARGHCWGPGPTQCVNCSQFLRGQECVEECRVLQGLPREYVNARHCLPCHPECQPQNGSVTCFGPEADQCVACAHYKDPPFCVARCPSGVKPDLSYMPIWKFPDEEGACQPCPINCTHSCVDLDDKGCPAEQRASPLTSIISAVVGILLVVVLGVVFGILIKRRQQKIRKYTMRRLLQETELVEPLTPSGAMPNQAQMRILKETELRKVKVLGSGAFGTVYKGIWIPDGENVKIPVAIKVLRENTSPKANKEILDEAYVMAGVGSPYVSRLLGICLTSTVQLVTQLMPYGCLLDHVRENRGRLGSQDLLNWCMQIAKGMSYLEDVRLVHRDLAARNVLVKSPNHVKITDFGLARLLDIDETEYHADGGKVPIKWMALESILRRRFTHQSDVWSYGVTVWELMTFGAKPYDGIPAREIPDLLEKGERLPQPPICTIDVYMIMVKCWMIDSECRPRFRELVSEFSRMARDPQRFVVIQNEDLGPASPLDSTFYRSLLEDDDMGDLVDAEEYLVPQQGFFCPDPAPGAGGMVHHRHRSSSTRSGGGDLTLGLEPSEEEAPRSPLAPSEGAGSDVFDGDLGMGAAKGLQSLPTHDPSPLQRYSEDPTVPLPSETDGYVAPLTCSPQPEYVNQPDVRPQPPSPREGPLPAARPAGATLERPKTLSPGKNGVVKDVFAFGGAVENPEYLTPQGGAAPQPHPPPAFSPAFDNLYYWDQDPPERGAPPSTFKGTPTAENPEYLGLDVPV

In general, viability refers to a read-out of living cells in per cent, often relative to untreated cells. The inhibition is the relative decrease from the control value, in per cent. On to `CC(C)Cn1c(CN2CCCCC2C)nc2c1c(=O)n(C)c(=O)n2C` (stereo not given), for which the viability was 88.5% in experiment [1]; 88.5% (inactive) in experiment [3]; 109% (inactive) in experiment [4]; 94.2% (inactive) in experiment [5]; 77.6% in experiment [6] (setting [9]); 94.2% in experiment [6] (setting [10]). The Her2 level in experiment [2] is 91.5% (inactive). Moreover, the differential viability (reversal) in experiment [6] (H69AR cells + 2 uM doxorubicin) was 16.7% (inactive). In addition, the inhibition in experiment [7] is -5.73% (inactive); in experiment [8], -3.61% (inactive).

As to `CCCCc1nccn1CCn1ccnc1CCCC`, the viability in experiment [1] is 87%; in experiment [3], 87% (inactive); in experiment [4], 97% (inactive); in experiment [5] it was 85.8% (inactive); in experiment [6] (setting [9]) it was 86.7%; in experiment [6] (setting [10]), 85.8%. Also, the Her2 level in experiment [2] is 85.5% (inactive). The differential viability (reversal) in experiment [6] (H69AR cells + 2 uM doxorubicin) was -0.88% (inactive). The figures for the inhibition in experiment [7] and in experiment [8] were -3.47% (inactive) and 1.61% (inactive), respectively.

With `COc1ccc(N(CC(=O)N2CCN(Cc3ccc4c(c3)OCO4)CC2)S(C)(=O)=O)cc1OC`, the viability was 106% in experiment [1]; 106% (inactive) in experiment [3]; 108% (inactive) in experiment [4]; 96.2% (inactive) in experiment [5]; 86.2% in experiment [6] (setting [9]); 96.2% in experiment [6] (setting [10]). The Her2 level in experiment [2] is 89.5% (inactive). Moreover, in experiment [6] (H69AR cells + 2 uM doxorubicin), the differential viability (reversal) is 9.96% (inactive). Further, the inhibition in experiment [7] is -8.67% (inactive); in experiment [8] it was -2.58% (inactive).

For `COc1ccccc1N1CCN(C(=O)c2oc3cc(C)c(C)cc3c2C)CC1`, the viability was 117% in experiment [1]; 117% (inactive) in experiment [3]; 82.4% (inactive) in experiment [4]; 92.7% (inactive) in experiment [5]; 94.9% in experiment [6] (setting [9]); 92.7% in experiment [6] (setting [10]). Besides, the Her2 level in experiment [2] was 104% (inactive). Moreover, the differential viability (reversal) in experiment [6] (H69AR cells + 2 uM doxorubicin) is -2.22% (inactive). For the same molecule, the inhibition was -1.18% (inactive) in experiment [7] and -2.62% (inactive) in experiment [8].

Turning to `COc1cc(CN(C)CC(=O)c2[nH]c(C)c(C(C)=O)c2C)ccc1OC(F)F`, the viability is 104% in experiment [1]; 104% (inactive) in experiment [3]; 97.3% (inactive) in experiment [4]; 85% (inactive) in experiment [5]; 78.6% in experiment [6] (setting [9]); 85% in experiment [6] (setting [10]). The Her2 level in experiment [2] was 82.5% (inactive). In addition, the differential viability (reversal) in experiment [6] (H69AR cells + 2 uM doxorubicin) is 6.44% (inactive). In addition, the inhibition in experiment [7] is -5.2% (inactive); in experiment [8] it was -5.08% (inactive).

As to `COc1cc(NC(=O)C(C)Oc2ccccc2)c(C(=O)O)cc1OC` (stereo not given), the viability in experiment [1] was 116%; in experiment [3], 116% (inactive); in experiment [4] it was 96.4% (inactive); in experiment [5], 92.8% (inactive); in experiment [6] (setting [9]), 81.1%; in experiment [6] (setting [10]), 92.8%. Further, the Her2 level in experiment [2] was 90% (inactive). Moreover, the differential viability (reversal) in experiment [6] (H69AR cells + 2 uM doxorubicin) is 11.7% (inactive). Further, the figures for the inhibition in experiment [7] and in experiment [8] were -7.07% (inactive) and 2.13% (inactive), respectively.

Turning to `CCCCc1c(O)nc(SCC(=O)c2ccccc2)[nH]c1=O`, the viability in experiment [1] was 105%; in experiment [3], 105% (inactive); in experiment [4] it was 89% (inactive); in experiment [5], 104% (inactive); in experiment [6] (setting [9]) it was 83%; in experiment [6] (setting [10]), 104%. Moreover, the Her2 level in experiment [2] is 102% (inactive). Moreover, in experiment [6] (H69AR cells + 2 uM doxorubicin), the differential viability (reversal) is 21.1% (inactive). The inhibition in experiment [7] was -4.87% (inactive); in experiment [8], 11.8% (inactive).

On to `CCC(=O)N(CCCN(C)C)c1nc(-c2cc(OC)ccc2OC)cs1`, for which the viability is 93.5% in experiment [1]; 93.5% (inactive) in experiment [3]; 78.2% (inactive) in experiment [4]; 84.6% (inactive) in experiment [5]; 73.3% in experiment [6] (setting [9]); 84.6% in experiment [6] (setting [10]). Also, in experiment [2], the Her2 level was 87.5% (inactive). Further, in experiment [6] (H69AR cells + 2 uM doxorubicin), the differential viability (reversal) was 11.2% (inactive). For the same molecule, the values for the inhibition in experiment [7] and in experiment [8] were -5.2% (inactive) and 5.08% (inactive), respectively.

Regarding `O=C(Cn1c(SCC(=O)N2CCCc3ccccc32)nc2ccccc21)N1CCCC1`, the viability in experiment [1] was 94%; in experiment [3], 94% (inactive); in experiment [4] it was 104% (inactive); in experiment [5], 98.3% (inactive); in experiment [6] (setting [9]), 93.6%; in experiment [6] (setting [10]) it was 98.3%. Besides, the Her2 level in experiment [2] was 96% (inactive). For the same molecule, the differential viability (reversal) in experiment [6] (H69AR cells + 2 uM doxorubicin) was 4.66% (inactive). Moreover, the results for the inhibition in experiment [7] and in experiment [8] were -6.05% (inactive) and -2.38% (inactive), respectively.

As to `COC(=O)c1cc(Br)c(=O)n(Cc2cccnc2)c1`, the viability in experiment [1] was 108%; in experiment [3] it was 108% (inactive); in experiment [4], 95.9% (inactive); in experiment [5] it was 97.3% (inactive); in experiment [6] (setting [9]), 80.3%; in experiment [6] (setting [10]) it was 97.3%. Further, in experiment [2], the Her2 level was 81.5% (inactive). Also, the differential viability (reversal) in experiment [6] (H69AR cells + 2 uM doxorubicin) was 17% (inactive). The inhibition in experiment [7] was -3.95% (inactive); in experiment [8] it was 0.18% (inactive).

For `CN(c1ccccc1)C(c1ccc(F)cc1)c1nnnn1CC1CCCO1` (stereo not given), the viability was 104% in experiment [1]; 104% (inactive) in experiment [3]; 97% (inactive) in experiment [4]; 94.1% (inactive) in experiment [5]; 87.6% in experiment [6] (setting [9]); 94.1% in experiment [6] (setting [10]). Besides, the Her2 level in experiment [2] is 98% (inactive). The differential viability (reversal) in experiment [6] (H69AR cells + 2 uM doxorubicin) is 6.48% (inactive). For the same molecule, the inhibition is -4.32% (inactive) in experiment [7] and 0.83% (inactive) in experiment [8].

For the molecule `CCOC(=O)c1cccc(NC(=O)CSc2nnc(-c3ccoc3C)n2CCOC)c1`, the viability in experiment [1] was 102%; in experiment [3], 102% (inactive); in experiment [4] it was 91.6% (inactive); in experiment [5] it was 89.7% (inactive); in experiment [6] (setting [9]) it was 92.4%; in experiment [6] (setting [10]), 89.7%. The Her2 level in experiment [2] is 92% (inactive). In experiment [6] (H69AR cells + 2 uM doxorubicin), the differential viability (reversal) is -2.74% (inactive). The values for the inhibition in experiment [7] and in experiment [8] were -1.45% (inactive) and 0.81% (inactive), respectively.

For `O=C1NC(c2ccccc2)(C(F)(F)F)SC2=CCCCCN12` (stereo not given), the viability was 90.5% in experiment [1]; 90.5% (inactive) in experiment [3]; 86.2% (inactive) in experiment [4]; 94.3% (inactive) in experiment [5]; 92% in experiment [6] (setting [9]); 94.3% in experiment [6] (setting [10]). For the same molecule, the Her2 level in experiment [2] is 106% (inactive). Moreover, the differential viability (reversal) in experiment [6] (H69AR cells + 2 uM doxorubicin) was 2.37% (inactive). In addition, the inhibition in experiment [7] is -3.29% (inactive); in experiment [8], -3.33% (inactive).

On to `CCC(C)OC(=O)n1ccc(C(=O)Nc2nccs2)n1` (stereo not given), for which the viability in experiment [1] was 106%; in experiment [3], 106% (inactive); in experiment [4], 91.4% (inactive); in experiment [5], 91.4% (inactive); in experiment [6] (setting [9]) it was 95.6%; in experiment [6] (setting [10]), 91.4%. The Her2 level in experiment [2] was 84% (inactive). Moreover, in experiment [6] (H69AR cells + 2 uM doxorubicin), the differential viability (reversal) was -4.24% (inactive). In addition, the inhibition is 0.53% (inactive) in experiment [7] and -4.19% (inactive) in experiment [8].

Turning to `CCOC(=O)Cn1c(N2CCOCC2)nc2c1c(=O)[nH]c(=O)n2C`, the viability was 106% in experiment [1]; 106% (inactive) in experiment [3]; 89.7% (inactive) in experiment [4]; 88.1% (inactive) in experiment [5]; 88.4% in experiment [6] (setting [9]); 88.1% in experiment [6] (setting [10]). Moreover, in experiment [2], the Her2 level is 85.5% (inactive). Besides, in experiment [6] (H69AR cells + 2 uM doxorubicin), the differential viability (reversal) is -0.31% (inactive). In addition, the results for the inhibition in experiment [7] and in experiment [8] were -3.95% (inactive) and -6.83% (inactive), respectively.

As to `CCCS(=O)(=O)N1CCCC(C(=O)N2CCC(Cc3ccccc3)CC2)C1` (stereo not given), the viability in experiment [1] was 91.5%; in experiment [3], 91.5% (inactive); in experiment [4], 85.9% (inactive); in experiment [5], 98.7% (inactive); in experiment [6] (setting [9]), 97.1%; in experiment [6] (setting [10]) it was 98.7%. The Her2 level in experiment [2] is 96.5% (inactive). The differential viability (reversal) in experiment [6] (H69AR cells + 2 uM doxorubicin) was 1.65% (inactive). The inhibition in experiment [7] is -1.32% (inactive); in experiment [8] it was 4.92% (inactive).
